# Measured values taken from ChEMBL document CHEMBL3244306, “Folate analogues altered in the C9-N10 bridge region: N10-Toxylisohomofolic acid and N10-Toxylisohomoaminopterin” (1978).
# Calls of active or inactive are those of the source. The calls are words filed in the database; no cut-off is given here.
# How the values were obtained:
# [1] = biological target: T1, Thymidylate synthase (Lactobacillus casei) (UniProt P00469); assay: Inhibition of Lactobacillus casei thymidylate synthase assessed as conversion of dUMP32 to dTP32PP at 1 X 10^-4 M after 30 mins relative to control; settings: Lacticaseibacillus casei
# T1 sequence (whole entry): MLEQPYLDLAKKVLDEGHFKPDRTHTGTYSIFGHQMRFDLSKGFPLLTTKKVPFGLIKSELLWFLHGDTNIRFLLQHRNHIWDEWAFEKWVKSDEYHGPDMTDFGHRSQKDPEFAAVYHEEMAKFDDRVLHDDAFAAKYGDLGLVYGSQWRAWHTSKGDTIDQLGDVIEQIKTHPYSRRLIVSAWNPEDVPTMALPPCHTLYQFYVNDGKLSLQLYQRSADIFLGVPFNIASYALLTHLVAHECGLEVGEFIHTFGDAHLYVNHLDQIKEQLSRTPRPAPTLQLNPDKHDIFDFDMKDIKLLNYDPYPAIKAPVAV
# Enterococcus faecium [2] = assay: Antibacterial activity against methotrexate-resistant Streptococcus faecium assessed as growth inhibition up to 4 ug/ml; type: functional, organism-based
# Enterococcus faecium [3] = assay: Antibacterial activity against Streptococcus faecium ATCC 8043 assessed as growth inhibition; type: functional
# [4] = biological target: Dihydrofolate reductase (Lactobacillus casei) (UniProt P00381); assay: Inhibition of Lactobacillus casei DHFR at 6.2 X 10^-5 M relative to control; settings: Lacticaseibacillus casei
# Lacticaseibacillus casei [5] = assay: Antibacterial activity against Lactobacillus casei ATCC 7469 assessed as growth inhibition; type: functional
# Pediococcus = assay: Antimicrobial activity against Pediococcus cerevisiae ATCC 8081 assessed as growth inhibition; type: functional
# Lacticaseibacillus casei [6] = assay: Antibacterial activity against methotrexate-resistant Lactobacillus casei assessed as growth inhibition up to 4 ug/ml; type: functional, organism-based
# Lacticaseibacillus casei [7] = assay: Inhibition of 5-[14C]methyltetrahydrofolate uptake in Lactobacillus casei at 4 X 10^-7 M relative to control; type: functional
# Outline: (§1)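 Cells (1.0 × 10⁹, 1.0 mg dry weight) in 0.1 M potassium phosphate pH 6.5 with 1% glucose and […] (40000 cpm) 5-[¹⁴C]methyltetrahydrofolate, 1.0 mL total. Incubated 1 min at 37 °C, then stopped by membrane filtration with three ice-cold saline washes. Dried filters were scintillation counted. Uptake is compared with a control.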
# Lacticaseibacillus casei [8] = assay: Inhibition of 5-[14C]methyltetrahydrofolate uptake in Lactobacillus casei at 1.6 X 10^-6 M relative to control; type: functional; outline: as §1
# [9] = biological target: Dihydrofolate reductase (Lactobacillus casei) (UniProt P00381); assay: Inhibition of Lactobacillus casei DHFR at 1 X 10^-4 M relative to control; settings: Lacticaseibacillus casei
# [10] = biological target: T1, Thymidylate synthase (Lactobacillus casei); assay: Inhibition of Lactobacillus casei thymidylate synthase assessed as conversion of dUMP32 to dTP32PP at 6 X 10^-5 M after 30 mins relative to control; settings: Lacticaseibacillus casei
# Lacticaseibacillus casei [11] = assay: Inhibition of 5-[14C]methyltetrahydrofolate uptake in Lactobacillus casei at 1.5 X 10^-5 M relative to control; type: functional; outline: as §1
# Lacticaseibacillus casei [12] = assay: Inhibition of 5-[14C]methyltetrahydrofolate uptake in Lactobacillus casei at 1 X 10^-4 M relative to control; type: functional; outline: as §1
# Sequence of Dihydrofolate reductase (Lactobacillus casei) (P00381 whole entry): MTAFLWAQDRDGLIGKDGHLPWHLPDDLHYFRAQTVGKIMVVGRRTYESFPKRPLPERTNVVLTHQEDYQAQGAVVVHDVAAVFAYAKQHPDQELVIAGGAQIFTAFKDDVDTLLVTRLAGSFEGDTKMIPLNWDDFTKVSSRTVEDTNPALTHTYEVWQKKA
inhibition [1],inhibition [9],inhibition [10],Compound,growth inhibition (GI) (Enterococcus faecium [2]),growth inhibition (GI) (Pediococcus),growth inhibition (GI) (Lacticaseibacillus casei [6]),inhibition at 0.4 µM (Lacticaseibacillus casei [7]),further results
0%,17%,–,Cc1ccc(S(=O)(=O)N(Cc2ccc(C(=O)O)cc2)Cc2cnc3nc(N)nc(N)c3n2)cc1,–,–,–,–,inhibition at 1.6 µM (Lacticaseibacillus casei [8]): 50%
–,25%,15%,Cc1ccc(S(=O)(=O)N(Cc2ccc(C(=O)O)cc2)Cc2cnc3nc(N)nc(O)c3n2)cc1,–,–,–,–,–
–,23%,16%,COC(=O)c1ccc(CN(Cc2cnc3nc(N)nc(O)c3n2)S(=O)(=O)c2ccc(C)cc2)cc1,–,–,–,–,inhibition at 15 µM (Lacticaseibacillus casei [11]): 50%

# Second part, the molecule before the results:
Compound,inhibition [1],inhibition [9],inhibition [10],growth inhibition (GI) (Enterococcus faecium [2]),growth inhibition (GI) (Pediococcus),growth inhibition (GI) (Lacticaseibacillus casei [6]),inhibition at 0.4 µM (Lacticaseibacillus casei [7]),further results
Cc1ccc(S(=O)(=O)N(Cc2ccc(C(=O)N[C@@H](CCC(=O)O)C(=O)O)cc2)Cc2cnc3nc(N)nc(N)c3n2)cc1,20%,–,–,inactive,inactive,inactive,50%,GI50 (Enterococcus faecium [3]): 3.8 µg/mL; inhibition [4]: 50%; GI50 (Lacticaseibacillus casei [5]): 0.2 µg/mL
Cc1ccc(S(=O)(=O)N(Cc2ccc(C(=O)N[C@@H](CCC(=O)O)C(=O)O)cc2)Cc2cnc3nc(N)nc(O)c3n2)cc1,–,32%,12%,inactive,inactive,inactive,50%,growth inhibition (GI) (Enterococcus faecium [3]): inactive; growth inhibition (GI) (Lacticaseibacillus casei [5]): inactive
COC(=O)c1ccc(CN(CC2=Nc3c(N)nc(N)nc3NC2)S(=O)(=O)c2ccc(C)cc2)cc1,0%,0%,–,–,–,–,–,inhibition at 100 µM (Lacticaseibacillus casei [12]): 32%
